Assay [1] deals with TNFα-induced NF-κB activation. The experiment in a line: suppression of TNFα-induced NF-κB activation in HEK-Blue CD40L sensor cells. Format: cell-based, human. The note with it: for IC50: Homo sapiens, HEK-Blue, 20 h, read-out: TNFα, IC50; for rRBATNFα: relative potency from TNFα IC50, DEX = 100. In short, it runs like this:
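Cells used: HEK293 stably expressing human CD40 and an NF-κB/AP-1-inducible SEAP, seeded at about 5 × 10⁴ cells/well in 1% FBS DMEM. TNFα (3 ng/mL) added with test compound at 0, 0.01, 0.1, 1.0, 10, 100 or 1000 nM; incubated 20 h at 37°C, 5% CO₂. SEAP quantified with QUANTI-Blue at 620–655 nm. Five independent experiments, triplicates or quadruplicates. Percent suppression fitted to a Hill equation (bottom zero; shared Emax and nH).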

Assay [2] relates to CD40L-induced NF-κB activation. The experiment in a line: suppression of CD40L-induced NF-κB activation in HEK-Blue CD40L sensor cells. Format: cell-based, human. The note with it: for IC50: Homo sapiens, HEK-Blue, 30 h, read-out: CD40L, IC50; for CD40L/TNFα pot.: potency ratio of CD40L assay vs TNFα assay; for rRBACD40L: relative potency from CD40L IC50, DEX = 100. In short, it runs like this:
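Reporter HEK293 cells (human CD40; NF-κB/AP-1-driven SEAP) at about 5 × 10⁴ cells/well in 1% FBS DMEM. Stimulated with CD40L (CD154, 25 ng/mL) plus test compound at 0–1000 nM (10-fold steps) for 30 h at 37°C, 5% CO₂. SEAP read by QUANTI-Blue at 620–655 nm. Five independent experiments in triplicate or quadruplicate. Percent suppression vs stimulation alone fitted to a Hill model (bottom fixed at zero; Emax and nH shared).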

Assay [3] addresses glucocorticoid receptor (GR). The note with it: cited from earlier work; for Kd: read-out: Kd,lit, consensus average of published GR binding values; for rRBAlit: relative receptor binding affinity, DEX = 100.
Assay [4] concerns the target CD40 (Homo sapiens) (UniProt P25942). The note with it: cited from earlier work.
Sequence of UniProt P25942 (P25942 21-277): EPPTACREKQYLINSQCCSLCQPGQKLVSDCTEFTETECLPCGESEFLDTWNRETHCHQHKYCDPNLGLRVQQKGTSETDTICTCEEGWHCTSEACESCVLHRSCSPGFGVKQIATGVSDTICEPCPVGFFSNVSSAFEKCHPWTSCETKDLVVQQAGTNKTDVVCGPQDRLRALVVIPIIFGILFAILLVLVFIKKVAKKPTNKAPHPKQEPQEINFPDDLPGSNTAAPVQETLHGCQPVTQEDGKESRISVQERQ
Assay [5] concerns the target CD40. The note with it: read-out: Kd CD40L – CD40; cell-free binding; cited from earlier work.
In assay [6] the test system is NF-κB activation in HEK-Blue CD40L sensor cells. The experiment in a line: ligand-induced NF-κB activation of HEK-Blue CD40L sensor cells. Format: cell-based, human. The note with it: one-site specific binding model. In short, it runs like this: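 HEK293 cells stably carrying human CD40 and a SEAP reporter under the IFN-β minimal promoter with five NF-κB and five AP-1 sites. Grown in DMEM (4.5 g/L glucose, 10% FBS, 2 mM L-glutamine), then resuspended in 1% FBS medium. Stimulated with FLAG-tagged TNFα or CD40L (CD154) over a concentration series. SEAP measured with QUANTI-Blue at 620–655 nm; data fitted with a one-site specific binding model.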

The target in assay [7] is TNF-R1. The note with it: read-out: Kd TNFα – TNF-R1; cell-free binding; cited from earlier work.

“And” between values parts separate entries of the source, which are not always exact repeats. Identical values can stand only once.

Sequence of CD40L (P29965 113-261): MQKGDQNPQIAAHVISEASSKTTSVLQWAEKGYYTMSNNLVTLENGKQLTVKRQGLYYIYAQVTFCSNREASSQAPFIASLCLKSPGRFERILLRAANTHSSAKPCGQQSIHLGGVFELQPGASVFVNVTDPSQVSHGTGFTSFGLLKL

Regarding `CCC(=O)OCC(=O)[C@@]1(OC(=O)CC)[C@@H](C)C[C@H]2[C@@H]3CCC4=CC(=O)C=C[C@]4(C)[C@@]3(Cl)[C@@H](O)C[C@@]21C` [BDP, beclomethasone dipropionate], in assay [1], the IC50 (as a rule, the concentration that gives 50% inhibition) was 0.1 nM and the rRBATNFα was found to be 2952.7. Further, in assay [2], the IC50 was found to be 0.22 nM, the CD40L/TNFα pot. was 0.46 and the rRBACD40L was 872.2.
Consider `CCC(=O)O[C@]1(C(=O)CCl)[C@@H](C)C[C@H]2[C@@H]3CCC4=CC(=O)C=C[C@]4(C)[C@@]3(F)[C@@H](O)C[C@@]21C` [CP, clobetasol propionate], for which, in assay [3], the Kd (commonly a measure of binding affinity in units of concentration) is 0.1 nM and the rRBAlit was 6300.0. In assay [1], the IC50 was 0.02 nM and the rRBATNFα was 13074.5. In assay [2], the IC50 came to 0.01 nM, the CD40L/TNFα pot. came out at 1.62 and the rRBACD40L is on record as 13653.4.
In the case of `C[C@@H]1C[C@H]2[C@@H]3CCC4=CC(=O)C=C[C@]4(C)[C@@]3(F)[C@@H](O)C[C@]2(C)[C@@]1(O)C(=O)CO` [DEX, dexamethasone], in assay [3], the rRBAlit is 100.0. In addition, in assay [1], the IC50 was found to be 2.93 nM and the rRBATNFα is 100.0. Besides, in assay [2], the IC50 came out at 1.89 nM, the CD40L/TNFα pot. was 1.55 and the rRBACD40L is given as 100.0.
With `C[C@]12CCC(=O)C=C1CC[C@@H]1[C@@H]2[C@@H](O)C[C@@]2(C)[C@H]1CC[C@]2(O)C(=O)CO` [HC, hydrocortisone], the rRBAlit in assay [3] is 10. Besides, in assay [1], the IC50 came to 15.5 nM and the rRBATNFα is given as 18.9. In assay [2], the IC50 worked out at 0.54 nM, the CD40L/TNFα pot. is 28.75 and the rRBACD40L was 350.3.
In the case of `CCOC(=O)O[C@]1(C(=O)OCCl)CC[C@H]2[C@@H]3CCC4=CC(=O)C=C[C@]4(C)[C@H]3[C@@H](O)C[C@@]21C` [LE, loteprednol etabonate], in assay [3], the Kd was 4.39 nM and the rRBAlit was 150.0. Besides, in assay [1], the IC50 stood at 0.79 nM and the rRBATNFα is on record as 372.6. In addition, in assay [2], the IC50 is 0.06 nM, the CD40L/TNFα pot. was found to be 13.96 and the rRBACD40L is on record as 3357.0.
With `C[C@]12C=CC(=O)C=C1CC[C@@H]1[C@@H]2[C@@H](O)C[C@@]2(C)[C@H]1CC[C@]2(O)C(=O)CO` [PRED, prednisolone], in assay [3], the “GR rRBA” value was “≈ 20 % of dexamethasone” and the rRBAlit is on record as 19.0. Besides, in assay [1], the IC50 amounted to 14.2 nM and the rRBATNFα is on record as 20.6. Moreover, in assay [2], the IC50 turned out to be 0.3 nM, the CD40L/TNFα pot. was 47.49 and the rRBACD40L amounted to 632.9.
`CC1(C)O[C@@H]2C[C@H]3[C@@H]4CCC5=CC(=O)C=C[C@]5(C)[C@@]4(F)[C@@H](O)C[C@]3(C)[C@]2(C(=O)CO)O1` [TA, triamcinolone acetonide]: in assay [3], the Kd was 2.44 nM and the rRBAlit is 270.0. For the same molecule, in assay [1], the IC50 was found to be 0.76 nM and the rRBATNFα is recorded as 387.4. Also, in assay [2], the concentration for half-maximal inhibition (IC50) amounted to 0.43 nM, the CD40L/TNFα pot. stood at 1.77 and the rRBACD40L turned out to be 442.1.
Turning to CD40L (from UniProt P29965), the Kd in assay [4] is 1 nM.
Take “CD40L: FLAG-tagged ligand used for stimulation in the cell assays (Axxora)”: in assay [5], the Kd is ~1 nM. For the same molecule, the “median effective concentration (EC50) for NF-κB activation” value in assay [6] was 0.041 mg/L and ~0.04 mg/L.
As for TNFα, in assay [6], the “median effective concentration (EC50) for NF-κB activation” value was 0.0027 mg/L and ~0.003 mg/L. Besides, the Kd in assay [7] is ~0.5 nM.

The values above are taken from article PMC4049353 (Steroids, 2014).
